One assay deals with Aspergillus flavus. Kind of assay: Antifungal activity against Aspergillus flavus NRRL 6541 at 200 ug/disk after 48 hrs by standard disk diffusion assay. The assay is classed as functional. As to conditions: for zone of inhibition at 200 µg/disc: NRRL 6541, 48 h, read-out: IZ. An outline of the steps: (§1)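 Compounds applied at 200 µg per disk. Read-out was the zone diameter (mm) around the disk at 48 h. Zones were scored as clear, partial clearing, or reduced sporulation of the fungus.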
(In general: Agar diffusion results depend on both activity and mobility in agar.)

Another assay relates to Staphylococcus aureus. Kind of assay: […] activity against Staphylococcus aureus ATCC 29213 at 200 ug/disk after 48 hrs by standard disk diffusion assay. The assay is classed as functional, organism-based.
The next assay concerns Candida albicans. As to the kind of experiment: Antifungal activity against Candida albicans ATCC 14053 at 200 ug/disk after 48 hrs by standard disk diffusion assay. The class given is functional, organism-based.
In a further assay the test system is Escherichia coli. Kind of assay: […] activity against Escherichia coli ATCC 25922 at 200 ug/disk after 48 hrs by standard disk diffusion assay. The assay is classed as functional, organism-based.
The test system of another assay is Fusarium verticillioides. Kind of assay: Antifungal activity against Fusarium verticillioides NRRL 25457 at 200 ug/disk after 48 hrs by standard disk diffusion assay. The assay is classed as functional, organism-based. An outline of the steps:
as §1

Activity calls are given as the source filed them. The calls are words filed in the database; no cut-off is given here.

`C/C=C/C=C/C(=O)c1cc(C)c(OC)cc1O`: in the assay with Aspergillus flavus, the outcome was inactive.

Turning to `O[C@@H]1c2cocc2[C@@H](O)[C@H]2O[C@H]21`, the outcome in the assay with Staphylococcus aureus, in the assay with Candida albicans, with Escherichia coli, in the assay with Aspergillus flavus and in the assay with Fusarium verticillioides was inactive.

For `C/C=C/CCC(=O)c1cc(CO)c(OC)cc1O`, the zone of inhibition at 200 µg/disc with Aspergillus flavus was 18 mm.

In the case of `C/C=C/C=C/C(=O)c1cc(C=O)c(OC)cc1O`, in the assay on Aspergillus flavus, the zone of inhibition at 200 µg/disc was 40 mm.

In the case of `CCCC(O)[C@H]1OCC2=C1[C@@H](O)[C@H]1O[C@H]1[C@@H]2O` (stereo partly drawn), the outcome with Staphylococcus aureus, with Candida albicans, with Escherichia coli, in the assay on Aspergillus flavus and with Fusarium verticillioides was inactive.

(Values after ChEMBL document CHEMBL1157229, “Phaeofurans and sorbicillin analogues from a fungicolous Phaeoacremonium species (NRRL 32148)” (2006).)
